Values after ≈ are worked out from the molar mass of the structure shown. Active and inactive are the calls of the source. The rule behind the calls is not given here.
How the values were obtained:
Enterobacter cloacae = experiment: Antibacterial activity against ampicillin/cefotaxime/tetracycline/ceftriaxone-resistant Enterobacter cloacae O3 assessed as inhibition of bacterial growth measured after 16 to 20 hrs by two-fold serial microbroth dilution method; assay type: functional, organism-based; settings: time 16-20 hrs
Summary of the method: (§1)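 Broth microdilution MIC in LB and M9 medium. Inoculum adjusted to about 5 × 10⁵ cells/ml. Compound serially diluted twofold. Plates covered and incubated at 37 °C with shaking. OD600 read; MIC taken as the lowest concentration giving no growth after 16–20 h.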

Staphylococcus aureus = experiment: Antibacterial activity against Fosfomycin resistant Staphylococcus aureus ATCC USA 206 assessed as inhibition of bacterial growth measured after 16 to 20 hrs by two-fold serial microbroth dilution method; assay type: functional, organism-based; settings: time 16-20 hrs; summary of the method: as §1
[1] = Selectivity index, ratio of CC50 for human HEK293 cells to MIC for antibacterial activity against Escherichia coli; assay type: toxicity; settings: read-out: Selectivity Index
Proteus vulgaris = experiment: Antibacterial activity against Proteus vulgaris O41 assessed as inhibition of bacterial growth measured after 16 to 20 hrs by two-fold serial microbroth dilution method; assay type: functional, organism-based; settings: time 16-20 hrs
Summary of the method: (§2)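 Broth microdilution in LB and M9 medium. Inoculum adjusted to about 5 × 10⁵ cells/ml. Compound diluted twofold serially in microplate wells, then plates covered and incubated at 37 °C with shaking. Growth read as OD600. MIC taken as the lowest concentration giving no growth after 16–20 h.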

Escherichia coli [2] = experiment: Antibacterial activity against ampicillin/cefotaxime/tetracycline/ceftriaxone-resistant Escherichia coli mx7 assessed as inhibition of bacterial growth measured after 16 to 20 hrs by two-fold serial microbroth dilution method; assay type: functional, organism-based; settings: time 16-20 hrs; summary of the method: as §1
[3] = Cytotoxicity against human HEK293 cells assessed as reduction in cell viability measured after 28 hrs by PrestoBlue reagent based fluorescence analysis
Summary of the method: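 HEK293 cells seeded at 25*10³ per well in DMEM with 10% FBS, 2 mM L-Glu and 50 µg/ml gentamicin. Cells held 24 h at 37 °C, 5% CO2 before compound was added (final DMSO 0.1%), then incubated 28 h. Viability read by PrestoBlue fluorescence at 590 nm, expressed relative to 0.1% DMSO control (100%). CC50 derived by curve fitting.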

HEK293 [4] = experiment: Induction of cell cycle arrest in human HEK293 cells assessed as increase in accumulation of apoptotic cells at sub G1 phase at 71 uM measured after 48 hrs by propidium iodide staining based flow cytometry; settings: hek293, 48 h
Summary of the method: (§3)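 Cell-cycle profiling of HEK293 cells treated with compound or vehicle (0.1% DMSO). Cells harvested (400 × g, 5 min) and fixed in ice-cold 70% ethanol for 24 h at −20 °C. Washed in PBS, treated with RNase A (0.5 mg/ml, 5 min, room temperature), then stained with propidium iodide (50 µg/ml, 30 min). DNA content read by flow cytometry on a linear scale. At least duplicate; mean ± S.E.M.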

Pseudomonas aeruginosa [5] = experiment: Antibacterial activity against ampicillin/cefotaxime-resistant Pseudomonas aeruginosa ATCC 27853 assessed as inhibition of bacterial growth measured after 16 to 20 hrs by two-fold serial microbroth dilution method; assay type: functional, organism-based; settings: time 16-20 hrs; summary of the method: as §1
Klebsiella pneumoniae = experiment: Antibacterial activity against ampicillin/fosfomycin-resistant Klebsiella pneumonia 181210171-2 assessed as inhibition of bacterial growth measured after 16 to 20 hrs by two-fold serial microbroth dilution method; assay type: functional, organism-based; settings: time 16-20 hrs; summary of the method: as §1
Proteus sp. = experiment: Antibacterial activity against ampicillin/cefotaxime/tetracycline/ceftriaxone/fosfomycin-resistant Proteus sp. O14 assessed as inhibition of bacterial growth measured after 16 to 20 hrs by two-fold serial microbroth dilution method; assay type: functional, organism-based; settings: time 16-20 hrs; summary of the method: as §1
Pseudomonas aeruginosa [6] = experiment: Antibacterial activity against Pseudomonas aeruginosa R42 assessed as inhibition of bacterial growth measured after 16 to 20 hrs by two-fold serial microbroth dilution method; assay type: functional, organism-based; settings: time 16-20 hrs; summary of the method: as §2
HEK293 [7] = experiment: Induction of cell cycle arrest in human HEK293 cells assessed as increase in accumulation of cells at S phase at 71 uM after 24 hrs by propidium iodide staining based flow cytometry; settings: hek293, 24 h; summary of the method: as §3
Morganella morganii = experiment: Antibacterial activity against Morganella morganii R36 assessed as inhibition of bacterial growth measured after 16 to 20 hrs by two-fold serial microbroth dilution method; assay type: functional, organism-based; settings: time 16-20 hrs; summary of the method: as §2
Escherichia coli [8] = experiment: Antibacterial activity against Escherichia coli ATCC25922 assessed as inhibition of bacterial growth measured after 16 to 20 hrs by two-fold serial microbroth dilution method; assay type: functional, organism-based; settings: ATCC 25922, time 16-20 hrs; summary of the method: as §2
Bacillus subtilis = experiment: Antibacterial activity against Bacillus subtilis 3HM assessed as inhibition of bacterial growth measured after 16 to 20 hrs by two-fold serial microbroth dilution method; assay type: functional, organism-based; settings: time 16-20 hrs; summary of the method: as §2
Klebsiella aerogenes = experiment: Antibacterial activity against Enterobacter aerogenes R41 assessed as inhibition of bacterial growth measured after 16 to 20 hrs by two-fold serial microbroth dilution method; assay type: functional, organism-based; settings: time 16-20 hrs; summary of the method: as §2
Hafnia alvei = experiment: Antibacterial activity against Ampicillin resistant Hafnia alvei O31 assessed as inhibition of bacterial growth measured after 16 to 20 hrs by two-fold serial microbroth dilution method; assay type: functional, organism-based; settings: time 16-20 hrs; summary of the method: as §1
Aeromonas = experiment: Antibacterial activity against Aeromonas sp. O9 assessed as inhibition of bacterial growth measured after 16 to 20 hrs by two-fold serial microbroth dilution method; assay type: functional, organism-based; settings: time 16-20 hrs; summary of the method: as §2
Citrobacter koseri = experiment: Antibacterial activity against Citrobacter koseri R38 assessed as inhibition of bacterial growth measured after 16 to 20 hrs by two-fold serial microbroth dilution method; assay type: functional, organism-based; settings: time 16-20 hrs; summary of the method: as §2
Escherichia coli [9] = experiment: Antibacterial activity against Escherichia coli assessed as inhibition of bacterial growth measured after 16 to 20 hrs by two-fold serial microbroth dilution method; assay type: functional; settings: time 16-20 hrs; summary of the method: as §2
Klebsiella oxytoca = experiment: Antibacterial activity against Klebsiella oxytoca R48 assessed as inhibition of bacterial growth measured after 16 to 20 hrs by two-fold serial microbroth dilution method; assay type: functional, organism-based; settings: time 16-20 hrs; summary of the method: as §2
Enterobacter = experiment: Antibacterial activity against Enterobacter sp. O54 assessed as inhibition of bacterial growth measured after 16 to 20 hrs by two-fold serial microbroth dilution method; assay type: functional, organism-based; settings: time 16-20 hrs; summary of the method: as §2
Candida albicans = experiment: Antibacterial activity against ampicillin/cefotaxime/tetracycline/ceftriaxone/fosfomycin-resistant Candida albicans 181210169-1 assessed as inhibition of fungal growth measured after 16 to 20 hrs by two-fold serial microbroth dilution method; assay type: functional, organism-based; settings: time 16-20 hrs; summary of the method: as §1

CCn1c(O)c(C(=O)CC2c3c(cc4c(c3OC)OCO4)CCN2C)c(=O)n(CC)c1=S (stereo not drawn)
Activity (Enterobacter cloacae): inactive | Activity (Staphylococcus aureus): Active | selectivity ratio [1]: 5.5 | Activity (Proteus vulgaris): inactive | Activity (Escherichia coli [2]): inactive | CC50 at 28 h [3]: 71 µM | Activity (HEK293 [4]): Toxic | Activity (Pseudomonas aeruginosa [5]): inactive | Activity (Klebsiella pneumoniae): inactive | Activity (Proteus sp.): inactive | Activity (Pseudomonas aeruginosa [6]): inactive | Activity (HEK293 [7]): Toxic | Activity (Morganella morganii): inactive | Activity (Escherichia coli [8]): inactive | Activity (Bacillus subtilis): Active | Activity (Klebsiella aerogenes): inactive | Activity (Hafnia alvei): inactive | Activity (Aeromonas): inactive | Activity (Citrobacter koseri): inactive | MIC (Escherichia coli [9]): 13.5 µM (≈ 6.23 µg/mL) | Activity (Klebsiella oxytoca): inactive | Activity (Enterobacter): inactive | Activity (Candida albicans): inactive

From ChEMBL document CHEMBL4819096, “Antibacterial activity of noscapine analogs” (Bioorg Med Chem Lett, 2021)
